Assay results gathered from unrelated publications.
Organism: Staphylococcus aureus

Structure (SMILES)	observed	method	strain	concentration	time	measurement	value
[H]/N=C(/N)N[C@H]1[C@H](O)[C@@H](O)[C@H](O[C@@H]2O[C@@H](C)[C@](O)(C=O)[C@H]2O[C@@H]2O[C@@H](CO)[C@H](O)[C@@H](O)[C@@H]2NC)[C@@H](N/C(N)=N\[H])[C@@H]1O	microbial growth	well diffusion	NCIM5021	500 µg/mL		inhibition zone	22 mm
CN[C@H](CC(C)C)C(=O)N[C@H]1C(=O)N[C@@H](CC(N)=O)C(=O)N[C@H]2C(=O)N[C@H]3C(=O)N[C@H](C(=O)N[C@H](C(=O)O)c4cc(O)cc(O)c4-c4cc3ccc4O)[C@H](O)c3ccc(c(Cl)c3)Oc3cc2cc(c3O[C@@H]2O[C@H](CO)[C@@H](O)[C@H](O)[C@H]2O[C@H]2C[C@](C)(N)[C@H](O)[C@H](C)O2)Oc2ccc(cc2Cl)[C@H]1O	microbial growth	disc diffusion	ATCC29213	250 µg/disc	24 h	inhibition zone	21 mm
O=C(O)CN1C(=O)/C(=C/c2ccc(-c3ccc(N(c4ccccc4)c4ccccc4)cc3)c3ccccc23)NC1=S	microbial killing	broth dilution	ATCC6538			MBC	> 1000 µg/mL
COc1ccc2nc(-n3nc(C)c4c3-c3ccccc3C4=O)sc2c1	microbial growth	well diffusion	NCIM5021	1000 µg/mL		inhibition zone	13 mm
NC(=O)c1ccc(-c2nc(-c3ccccn3)c(-c3ccc4c(c3)OCO4)[nH]2)cc1	microbial growth		NCTC8325			MIC	> 30 µM
O=C1NC(=S)S/C1=C\c1c2ccccc2c(-c2ccc(N(c3ccccc3)c3ccccc3)cc2)c2ccccc12	microbial killing	broth dilution	ATCC25923			MBC	> 1000 µg/mL
Cn1cnc(-c2cc3nccc(Oc4ccc(NC(=S)NC(=O)Cc5ccccc5)cc4F)c3s2)c1	microbial growth		NCTC8325			MIC	> 30 µM
COc1ccc2nc(-n3nc(CC(C)C)c4c3-c3ccccc3C4=O)sc2c1	microbial growth	well diffusion	NCIM5021	125 µg/mL		inhibition zone	12 mm
COc1ccc(-c2ccc3c(N4CCOC[C@@H]4C)nc(N4CCOC[C@@H]4C)nc3n2)cc1CO	microbial growth		NCTC8325			MIC	> 30 µM
O=C1NC(=S)N/C1=C\c1ccc(-c2ccc(N(c3ccccc3)c3ccccc3)cc2)c2ccccc12	microbial killing	broth dilution	ATCC43300			MBC	> 1000 µg/mL
